{
  "source": "ChEMBL document CHEMBL1122504",
  "about": "“Heterocyclic Quinones. 4. A new highly cytotoxic drug: 6,7-bis(1-aziridinyl)-5,8-quinazolinedione” (1983)",
  "key": {"[1]": {"system": "B16", "experiment": "MST of treated animal over control when administered at a dose of 5 mg/kg intraperitoneally on Q01Dx01 treatment schedule in B16 melanocarcinoma cell lines", "type": "functional, Mus musculus", "details": "route intraperitoneal", "how_it_was_run": "(§1)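 B16 melanocarcinoma: C57Bl/6 mice implanted sc with cell suspension on day 0; single ip dose in 0.15 M NaCl saline given on day 1. Median survival time was recorded in days, with toxicity taken as survivors on day 5. T/C% = treated MST/control MST × 100; >125% is considered significant.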"}, "[2]": {"system": "Sarcoma-180", "experiment": "Median survival time of sarcoma 180 cell line after a dose of 20 mg/kg administered intraperitoneally on Q01Dx01 treatment schedule", "type": "functional, Mus musculus", "details": "route intraperitoneal", "how_it_was_run": "(§2)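 Sarcoma 180 was inoculated ip in Swiss mice (10^6 cells, day 0), and drug was given ip in 0.15 M NaCl saline. Median survival time was recorded in days; antitumor activity was expressed as treated MST over control MST ×100, significant above 125%.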"}, "[3]": {"system": "P388", "experiment": "MST of treated animal over control when administered at a dose of 5 mg/kg intraperitoneally on Q01Dx09 treatment schedule", "type": "functional, Mus musculus", "details": "route intraperitoneal", "how_it_was_run": "(§3)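 P388 leukaemia: DBA/2 mice inoculated with 10^6 cells on day 0; treatment began day 1 at the stated route and schedule. Drug was dissolved in 0.15 M NaCl saline. The read-out was median survival time (MST, days), with toxicity taken as survivors on day 5. T/C% = treated MST/control MST × 100; ≥125% is considered significant.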"}, "[4]": {"system": "P388", "experiment": "Median survival time of P388 lymphocytic leukemia cell line after a dose of 5 mg/kg administered intravenously on Q01Dx01 treatment schedule", "type": "functional, Mus musculus", "details": "route intravenous", "how_it_was_run": "as §3"}, "[5]": {"system": "Salmonella typhimurium", "experiment": "Mutagenesis test was performed at 20 uM concentration in Salmonella Typhimurium TA 98", "type": "functional, Salmonella enterica subsp. enterica serovar Typhimurium", "how_it_was_run": "(§4)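 Salmonella typhimurium his auxotrophs TA98 and TA100 were tested by liquid suspension without metabolic activation. Overnight Oxoid nutrient broth cultures were subcultured, grown 2 h, then exposed to drug for 5 h. Cells were washed, resuspended to A650 2.50, and plated in top agar (0.6% agar, 0.6% NaCl). His+ revertants per plate were counted after 48 h at 37 °C; values are means of three assays.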"}, "[6]": {"system": "L1210", "experiment": "Number of survivors of L1210 cell line on day 5/ number of treated mice at a dose of 5ip injection of 10 mg/kg on Q01Dx05 treatment schedule; 10/10", "type": "functional, Mus musculus"}, "[7]": {"system": "P388", "experiment": "MST of treated animal over control when administered at a dose of 2.5 mg/kg intravenously on Q01Dx01 treatment schedule", "type": "functional, Mus musculus", "details": "route intravenous", "how_it_was_run": "as §3"}, "[8]": {"system": "L1210", "experiment": "Number of survivors of L1210 cell line on day 5/ number of treated mice at a dose of 5ip injection of 5 mg/kg on Q01Dx05 treatment schedule; 10/10", "type": "functional, Mus musculus"}, "[9]": {"system": "L1210", "experiment": "Number of survivors of L1210 cell line on day 5/ number of treated mice at a dose of 1 i.p. injection of 10 mg/kg on Q01Dx01 treatment schedule; 10/10", "type": "functional, Mus musculus", "details": "route intraperitoneal"}, "[10]": {"system": "Salmonella typhimurium", "experiment": "Mutagenesis test was performed at 0.3 uM concentration in Salmonella Typhimurium TA 100", "type": "functional, Salmonella enterica subsp. enterica serovar Typhimurium", "how_it_was_run": "as §4"}, "[11]": {"system": "Sarcoma-180", "experiment": "Median survival time of sarcoma 180 cell line after a dose of 10 mg/kg administered intraperitoneally on Q01Dx01 treatment schedule", "type": "functional, Mus musculus", "details": "route intraperitoneal", "how_it_was_run": "as §2"}, "[12]": {"system": "L1210", "experiment": "MST of treated animal over control when administered at a dose of 5 mg/kg intraperitoneally on Q01Dx09 treatment schedule in L1210 cell lines", "type": "functional, Mus musculus", "details": "route intraperitoneal", "how_it_was_run": "(§5)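 L1210 leukaemia: DBA/2 mice inoculated ip with 10^5 cells on day 0, with ip drug in 0.15 M NaCl saline on the stated schedule. The read-out was median survival time in days, with toxicity taken as survivors on day 5. T/C% = treated MST/control MST × 100; >125% is considered significant.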"}, "[13]": {"system": "P388", "experiment": "Median survival time of P388 lymphocytic leukemia cell line after a dose of 20 mg/kg administered perorally on Q01Dx07 treatment schedule", "type": "functional, Mus musculus", "details": "route oral", "how_it_was_run": "as §3"}, "[14]": {"system": "P388", "experiment": "MST of treated animal over control when administered at a dose of 10 mg/kg intraperitoneally on Q01Dx05 treatment schedule", "type": "functional, Mus musculus", "details": "route intraperitoneal", "how_it_was_run": "as §3"}, "[15]": {"system": "L1210", "experiment": "Number of survivors of L1210 cell line on day 5/ number of treated mice at a dose of 2 ip injection of 15 mg/kg on Q01Dx02 treatment schedule; 10/10", "type": "functional, Mus musculus", "details": "route intraperitoneal"}, "[16]": {"system": "P388", "experiment": "MST of treated animal over control when administered at a dose of 5 mg/kg intravenously on Q01Dx01 treatment schedule", "type": "functional, Mus musculus", "details": "route intravenous", "how_it_was_run": "as §3"}, "[17]": {"system": "Sarcoma-180", "experiment": "MST of treated animal over control when administered at a dose of 10 mg/kg intraperitoneally on Q01Dx01 treatment schedule in sarcoma 180 cell lines", "type": "functional, Mus musculus", "details": "route intraperitoneal", "how_it_was_run": "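Sarcoma 180: Swiss mice inoculated ip with 10^6 cells on day 0, with single ip injection of drug in 0.15 M NaCl saline. Median survival time was recorded in days, with toxicity taken as survivors on day 5. T/C% = treated MST/control MST × 100; >125% is considered significant.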"}, "[18]": {"system": "Salmonella typhimurium", "experiment": "Mutagenesis test was performed at 4 uM concentration in Salmonella Typhimurium TA 98", "type": "functional, Salmonella enterica subsp. enterica serovar Typhimurium", "how_it_was_run": "as §4"}, "[19]": {"system": "P388", "experiment": "MST of treated animal over control when administered at a dose of 5 mg/kg intraperitoneally on Q01Dx05 treatment schedule", "type": "functional, Mus musculus", "details": "route intraperitoneal", "how_it_was_run": "as §3"}, "[20]": {"system": "L1210", "experiment": "MST of treated animal over control when administered at a dose of 15 mg/kg intraperitoneally on Q01Dx02 treatment schedule in L1210 cell lines", "type": "functional, Mus musculus", "details": "route intraperitoneal", "how_it_was_run": "as §5"}, "[21]": {"system": "Salmonella typhimurium", "experiment": "Mutagenesis test was performed at 0.7 uM concentration in Salmonella Typhimurium TA 98", "type": "functional, Salmonella enterica subsp. enterica serovar Typhimurium", "how_it_was_run": "as §4"}, "[22]": {"system": "L1210", "experiment": "Median survival time of L1210 cell line after a dose of 20 mg/kg administered intraperitoneally on Q01Dx01 treatment schedule", "type": "functional, Mus musculus", "details": "route intraperitoneal", "how_it_was_run": "as §5"}, "[23]": {"system": "P388", "experiment": "Number of survivors of P388 lymphocytic leukemia cell line on day 5/ number of treated mice at a dose of 1 i.v. injection of 15 mg/kg on Q01Dx01 treatment schedule; 5/10", "type": "functional, Mus musculus", "details": "route intravenous"}, "[24]": {"system": "L1210", "experiment": "Number of survivors of L1210 cell line on day 5/ number of treated mice at a dose of 9ip injection of 2.5 mg/kg on Q01Dx09 treatment schedule; 10/10", "type": "functional, Mus musculus"}, "[25]": {"system": "P388", "experiment": "Number of survivors of P388 lymphocytic leukemia cell line on day 5/ number of treated mice at a dose of 1 i.v. injection of 2.5 mg/kg on Q01Dx01 treatment schedule; 9/10", "type": "functional, Mus musculus", "details": "route intravenous"}, "[26]": {"system": "P388", "experiment": "Number of survivors of P388 lymphocytic leukemia cell line on day 5/ number of treated mice at a dose of 1 i.v. injection of 5 mg/kg on Q01Dx01 treatment schedule; 10/10", "type": "functional, Mus musculus", "details": "route intravenous"}, "[27]": {"system": "B16", "experiment": "Median survival time of […] melanocarcinoma cell line after a dose of 10 mg/kg administered intraperitoneally on Q01Dx01 treatment schedule", "type": "functional, Mus musculus", "details": "route intraperitoneal", "how_it_was_run": "as §1"}, "[28]": {"system": "P388", "experiment": "MST of treated animal over control when administered at a dose of 15 mg/kg intravenously on Q01Dx01 treatment schedule", "type": "functional, Mus musculus", "details": "route intravenous", "how_it_was_run": "as §3"}, "[29]": {"system": "B16", "experiment": "MST of treated animal over control when administered at a dose of 2.5 mg/kg intraperitoneally on Q01Dx01 treatment schedule in B16 melanocarcinoma cell lines", "type": "functional, Mus musculus", "details": "route intraperitoneal", "how_it_was_run": "as §1"}, "[30]": {"system": "P388", "experiment": "Median survival time of P388 lymphocytic leukemia cell line after a dose of 2.5 mg/kg administered intraperitoneally on Q01Dx09 treatment schedule", "type": "functional, Mus musculus", "details": "route intraperitoneal", "how_it_was_run": "as §3"}},
  "note": "Values joined by “and” are separate entries in the source; they are usually repeats but may differ in a detail not shown here. Identical values can stand only once.",
  "data": [
    {"smiles": "O=C1C(N2CC2)=C(N2CC2)C(=O)c2ncncc21", "values": [
      {"measurement": "T/C", "setting": "[1]", "value": 126, "unit": "%"},
      {"measurement": "MST", "setting": "[2]", "value": 19, "unit": "days"},
      {"measurement": "T/C", "setting": "[3]", "value": 148, "unit": "%"},
      {"measurement": "MST", "setting": "[4]", "value": 10.4, "unit": "days"},
      {"measurement": "Revertants/plate", "setting": "[5]", "value": 98},
      {"measurement": "Toxicity Survivors", "setting": "[6]", "value": 10},
      {"measurement": "T/C", "setting": "[7]", "value": 103, "unit": "%"},
      {"measurement": "Toxicity Survivors", "setting": "[8]", "value": 10},
      {"measurement": "Toxicity Survivors", "setting": "[9]", "value": 10},
      {"measurement": "Revertants/plate", "setting": "[10]", "value": 76},
      {"measurement": "MST", "setting": "[11]", "value": 18.3, "unit": "days"},
      {"measurement": "T/C", "setting": "[12]", "value": 109, "unit": "%"},
      {"measurement": "MST", "setting": "[13]", "value": 7.6, "unit": "days"},
      {"measurement": "T/C", "setting": "[14]", "value": 84, "unit": "%"},
      {"measurement": "Toxicity Survivors", "setting": "[15]", "value": 10},
      {"measurement": "T/C", "setting": "[16]", "value": 103, "unit": "%"},
      {"measurement": "T/C", "setting": "[17]", "value": 109, "unit": "%"},
      {"measurement": "Revertants/plate", "setting": "[18]", "value": 81},
      {"measurement": "T/C", "setting": "[19]", "value": 138, "unit": "%"},
      {"measurement": "T/C", "setting": "[20]", "value": 104, "unit": "%"},
      {"measurement": "Revertants/plate", "setting": "[21]", "value": 101},
      {"measurement": "MST", "setting": "[22]", "value": 9.4, "unit": "days"},
      {"measurement": "Toxicity Survivors", "setting": "[23]", "value": 5},
      {"measurement": "Toxicity Survivors", "setting": "[24]", "value": 10},
      {"measurement": "Toxicity Survivors", "setting": "[25]", "value": 9},
      {"measurement": "Toxicity Survivors", "setting": "[26]", "value": 10},
      {"measurement": "MST", "setting": "[27]", "value": 20.8, "unit": "days"},
      {"measurement": "T/C", "setting": "[28]", "value": "139% and 114%"},
      {"measurement": "T/C", "setting": "[29]", "value": 121, "unit": "%"},
      {"measurement": "MST", "setting": "[30]", "value": 10.4, "unit": "days"}
    ]}
  ]
}
